Assay results taken from ChEMBL document CHEMBL1629439, “High-throughput identification of antibacterials against methicillin-resistant Staphylococcus aureus (MRSA) and the transglycosylase” (Bioorg Med Chem, 2010).
≈ marks a conversion by molar mass, not a printed value.

Key:
Escherichia coli = assay: Antimicrobial activity against Escherichia coli ATCC […] after 18 to 24 hrs by alamar blue assay; type: functional; details: Escherichia coli; read-out: MIC
How it was run: (§1)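 Broth microdilution per NCCLS in Mueller-Hinton broth, 8-point twofold dilutions, 384-well format. Exponential-phase cells at 5 × 10^5 cells/ml incubated with compound 18–24 h at 37 °C, then 20% Alamar blue added and fluorescence read. MIC90 taken as the lowest concentration preventing at least 90% bacterial growth.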

Acinetobacter baumannii = assay: Antimicrobial activity against Acinetobacter baumannii ATCC 49139 after 18 to 24 hrs by alamar blue assay; type: functional; details: Acinetobacter baumannii, ATCC 49139; read-out: MIC; how it was run: as §1
[1] = system: Mycolicibacterium smegmatis; assay: Antimicrobial activity against Mycobacterium smegmatis BCRC 11565 after 18 to 24 hrs by alamar blue assay; type: functional; details: Mycolicibacterium smegmatis, BCRC 11565; read-out: MIC; how it was run: as §1
Staphylococcus aureus [2] = assay: Antimicrobial activity against Staphylococcus aureus ATCC 29213 after 18 to 24 hrs by alamar blue assay
Pseudomonas aeruginosa = assay: Antimicrobial activity against Pseudomonas aeruginosa ATCC 25619 after 18 to 24 hrs by alamar blue assay; type: functional; details: Pseudomonas aeruginosa, ATCC 25619; read-out: MIC; how it was run: as §1
Serratia marcescens = assay: Antimicrobial activity against Serratia marcescens ATCC 14756 after 18 to 24 hrs by alamar blue assay; type: functional; details: Serratia marcescens, ATCC 14756; read-out: MIC; how it was run: as §1
[3] = system: Stenotrophomonas maltophilia; assay: Antimicrobial activity against Stenotrophomonas maltophilia ATCC 13637 after 18 to 24 hrs by alamar blue assay; type: functional; details: Stenotrophomonas maltophilia, ATCC 13637; read-out: MIC; how it was run: as §1
Bacillus subtilis = assay: Antimicrobial activity against Bacillus subtilis ATCC 23857 after 18 to 24 hrs by alamar blue assay; type: functional; how it was run: as §1
Staphylococcus aureus [4] = assay: Antimicrobial activity against methicillin-resistant Staphylococcus aureus ATCC 33592 after 18 to 24 hrs by alamar blue assay; type: functional; details: Staphylococcus aureus, ATCC 33592; read-out: MIC
How it was run: (§2)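 Broth microdilution per NCCLS standard, Mueller-Hinton broth, 8-point twofold dilutions; exponentially growing cells at 5 10^5 cells/ml with compound, 18–24 h at 37 C; 20% Alamar blue added, fluorescence read; MIC90 taken as lowest concentration preventing at least 90% growth.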

Staphylococcus aureus [5] = assay: Antimicrobial activity against methicillin-resistant Staphylococcus aureus isolate NTUH4722 after 18 to 24 hrs by alamar blue assay; type: functional; how it was run: as §2
Staphylococcus aureus [6] = assay: Antimicrobial activity against oxacillin- and methicillin-resistant Staphylococcus aureus isolate Sa-OXA-R2 after 18 to 24 hrs by alamar blue assay; type: functional; how it was run: as §2

CCC1Sc2ccc(S(=O)(=O)Nc3c(C)cc(C)cc3C)cc2NC1=O (configuration not stated)
MIC (Escherichia coli): > 256 µg/mL
MIC (Acinetobacter baumannii): > 256 µg/mL
MIC [1]: > 64 µg/mL
MIC (Staphylococcus aureus [2]): 2 µg/mL (≈ 5.12 µM)
MIC (Pseudomonas aeruginosa): > 256 µg/mL
MIC (Serratia marcescens): > 256 µg/mL
MIC [3]: > 256 µg/mL
MIC (Bacillus subtilis): < 0.03 µg/mL
MIC (Staphylococcus aureus [4]): 64 µg/mL (≈ 164 µM)
MIC (Staphylococcus aureus [5]): 32 µg/mL (≈ 81.9 µM)
MIC (Staphylococcus aureus [6]): > 64 µg/mL

Cc1cccc(NS(=O)(=O)c2ccc3c(c2)NC(=O)C(C)S3)c1C (configuration not stated)
MIC (Escherichia coli): > 256 µg/mL
MIC (Acinetobacter baumannii): > 256 µg/mL
MIC [1]: > 64 µg/mL
MIC (Staphylococcus aureus [2]): 2 µg/mL (≈ 5.52 µM)
MIC (Pseudomonas aeruginosa): > 256 µg/mL
MIC (Serratia marcescens): > 256 µg/mL
MIC [3]: > 256 µg/mL
MIC (Bacillus subtilis): < 0.03 µg/mL
MIC (Staphylococcus aureus [4]): 64 µg/mL (≈ 177 µM)
MIC (Staphylococcus aureus [5]): 16 µg/mL (≈ 44.1 µM)
MIC (Staphylococcus aureus [6]): 16 µg/mL (≈ 44.1 µM)

CCCc1cc(O)nc(N2NC(C)=CC2NC(=O)c2ccccc2)n1 (configuration not stated)
MIC (Escherichia coli): > 256 µg/mL
MIC (Acinetobacter baumannii): > 256 µg/mL
MIC [1]: 0.25 µg/mL (≈ 0.737 µM)
MIC (Staphylococcus aureus [2]): 2 µg/mL (≈ 5.89 µM)
MIC (Pseudomonas aeruginosa): > 256 µg/mL
MIC (Serratia marcescens): > 256 µg/mL
MIC [3]: > 256 µg/mL
MIC (Bacillus subtilis): 0.25 µg/mL (≈ 0.737 µM)
MIC (Staphylococcus aureus [4]): 8 µg/mL (≈ 23.6 µM)
MIC (Staphylococcus aureus [5]): 8 µg/mL (≈ 23.6 µM)
MIC (Staphylococcus aureus [6]): 8 µg/mL (≈ 23.6 µM)

O=C(Nc1ccc(Cl)cc1)c1cc(Br)cc(Br)c1O
MIC (Escherichia coli): 8 µg/mL (≈ 19.7 µM)
MIC (Acinetobacter baumannii): 16 µg/mL (≈ 39.5 µM)
MIC [1]: 0.5 µg/mL (≈ 1.23 µM)
MIC (Staphylococcus aureus [2]): 1 µg/mL (≈ 2.47 µM)
MIC (Pseudomonas aeruginosa): 16 µg/mL (≈ 39.5 µM)
MIC (Serratia marcescens): 16 µg/mL (≈ 39.5 µM)
MIC [3]: 16 µg/mL (≈ 39.5 µM)
MIC (Bacillus subtilis): < 0.03 µg/mL
MIC (Staphylococcus aureus [4]): 4 µg/mL (≈ 9.87 µM)
MIC (Staphylococcus aureus [5]): 1 µg/mL (≈ 2.47 µM)
MIC (Staphylococcus aureus [6]): 1 µg/mL (≈ 2.47 µM)

CSc1ccccc1-c1nnc(NC(=O)c2nc3ccccc3s2)o1
MIC (Escherichia coli): > 256 µg/mL
MIC (Acinetobacter baumannii): > 256 µg/mL
MIC [1]: 0.5 µg/mL (≈ 1.36 µM)
MIC (Staphylococcus aureus [2]): 4 µg/mL (≈ 10.9 µM)
MIC (Pseudomonas aeruginosa): > 256 µg/mL
MIC (Serratia marcescens): > 256 µg/mL
MIC [3]: > 256 µg/mL
MIC (Bacillus subtilis): 0.5 µg/mL (≈ 1.36 µM)
MIC (Staphylococcus aureus [4]): 2 µg/mL (≈ 5.43 µM)
MIC (Staphylococcus aureus [5]): 2 µg/mL (≈ 5.43 µM)
MIC (Staphylococcus aureus [6]): 4 µg/mL (≈ 10.9 µM)

CCCc1cc(O)nc(N2NC(C)=CC2NC(=O)c2ccccc2Cl)n1 (configuration not stated)
MIC (Escherichia coli): > 256 µg/mL
MIC (Acinetobacter baumannii): > 256 µg/mL
MIC [1]: 0.25 µg/mL (≈ 0.669 µM)
MIC (Staphylococcus aureus [2]): 1 µg/mL (≈ 2.67 µM)
MIC (Pseudomonas aeruginosa): > 256 µg/mL
MIC (Serratia marcescens): > 256 µg/mL
MIC [3]: > 256 µg/mL
MIC (Bacillus subtilis): 0.25 µg/mL (≈ 0.669 µM)
MIC (Staphylococcus aureus [4]): 0.5 µg/mL (≈ 1.34 µM)
MIC (Staphylococcus aureus [5]): 1 µg/mL (≈ 2.67 µM)
MIC (Staphylococcus aureus [6]): 2 µg/mL (≈ 5.35 µM)

O=C(Nc1nnc(-c2ccc(Cl)cc2)o1)c1ccc(C(F)(F)F)cc1
MIC (Escherichia coli): > 256 µg/mL
MIC (Acinetobacter baumannii): > 256 µg/mL
MIC [1]: 0.5 µg/mL (≈ 1.36 µM)
MIC (Staphylococcus aureus [2]): 3 µg/mL (≈ 8.16 µM)
MIC (Pseudomonas aeruginosa): > 256 µg/mL
MIC (Serratia marcescens): > 256 µg/mL
MIC [3]: > 256 µg/mL
MIC (Bacillus subtilis): 0.5 µg/mL (≈ 1.36 µM)
MIC (Staphylococcus aureus [4]): 1.5 µg/mL (≈ 4.08 µM)
MIC (Staphylococcus aureus [5]): 1.5 µg/mL (≈ 4.08 µM)
MIC (Staphylococcus aureus [6]): 1.5 µg/mL (≈ 4.08 µM)

CCCc1cc(O)nc(N2NC(C)=CC2NC(=O)c2ccccc2F)n1 (configuration not stated)
MIC (Escherichia coli): > 256 µg/mL
MIC (Acinetobacter baumannii): > 256 µg/mL
MIC [1]: 0.25 µg/mL (≈ 0.7 µM)
MIC (Staphylococcus aureus [2]): 2 µg/mL (≈ 5.6 µM)
MIC (Pseudomonas aeruginosa): > 256 µg/mL
MIC (Serratia marcescens): > 256 µg/mL
MIC [3]: > 256 µg/mL
MIC (Bacillus subtilis): 0.25 µg/mL (≈ 0.7 µM)
MIC (Staphylococcus aureus [4]): 0.5 µg/mL (≈ 1.4 µM)
MIC (Staphylococcus aureus [5]): 1 µg/mL (≈ 2.8 µM)
MIC (Staphylococcus aureus [6]): 1 µg/mL (≈ 2.8 µM)

CC1=CC(NC(=O)C(C)Oc2ccccc2)N(c2nc(C)c(C)c(O)n2)N1 (configuration not stated)
MIC (Escherichia coli): > 256 µg/mL
MIC (Acinetobacter baumannii): > 256 µg/mL
MIC [1]: 0.25 µg/mL (≈ 0.677 µM)
MIC (Staphylococcus aureus [2]): 1 µg/mL (≈ 2.71 µM)
MIC (Pseudomonas aeruginosa): > 256 µg/mL
MIC (Serratia marcescens): > 256 µg/mL
MIC [3]: > 256 µg/mL
MIC (Bacillus subtilis): 0.25 µg/mL (≈ 0.677 µM)
MIC (Staphylococcus aureus [4]): 0.25 µg/mL (≈ 0.677 µM)
MIC (Staphylococcus aureus [5]): 1 µg/mL (≈ 2.71 µM)
MIC (Staphylococcus aureus [6]): 1 µg/mL (≈ 2.71 µM)

O=C(Nc1nnc(-c2ccc(F)cc2)o1)c1cccc(Br)c1
MIC (Escherichia coli): > 256 µg/mL
MIC (Acinetobacter baumannii): > 256 µg/mL
MIC [1]: 0.5 µg/mL (≈ 1.38 µM)
MIC (Staphylococcus aureus [2]): 2 µg/mL (≈ 5.52 µM)
MIC (Pseudomonas aeruginosa): > 256 µg/mL
MIC (Serratia marcescens): > 256 µg/mL
MIC [3]: > 256 µg/mL
MIC (Bacillus subtilis): 0.5 µg/mL (≈ 1.38 µM)
MIC (Staphylococcus aureus [4]): 0.5 µg/mL (≈ 1.38 µM)
MIC (Staphylococcus aureus [5]): 1 µg/mL (≈ 2.76 µM)
MIC (Staphylococcus aureus [6]): 1 µg/mL (≈ 2.76 µM)

Cc1ccc(NS(=O)(=O)c2ccc3c(c2)NCC(C)C(=O)S3)c(C)c1 (configuration not stated)
MIC (Escherichia coli): > 256 µg/mL
MIC (Acinetobacter baumannii): > 256 µg/mL
MIC [1]: > 64 µg/mL
MIC (Staphylococcus aureus [2]): 2 µg/mL (≈ 5.31 µM)
MIC (Pseudomonas aeruginosa): > 256 µg/mL
MIC (Serratia marcescens): > 256 µg/mL
MIC [3]: > 256 µg/mL
MIC (Bacillus subtilis): < 0.03 µg/mL
MIC (Staphylococcus aureus [4]): 2 µg/mL (≈ 5.31 µM)
MIC (Staphylococcus aureus [5]): 16 µg/mL (≈ 42.5 µM)
MIC (Staphylococcus aureus [6]): > 64 µg/mL

O=C(Nc1nnc(-c2ccccc2Cl)o1)c1cccc(C(F)(F)F)c1
MIC (Escherichia coli): > 256 µg/mL
MIC (Acinetobacter baumannii): > 256 µg/mL
MIC [1]: 0.5 µg/mL (≈ 1.36 µM)
MIC (Staphylococcus aureus [2]): 1 µg/mL (≈ 2.72 µM)
MIC (Pseudomonas aeruginosa): > 256 µg/mL
MIC (Serratia marcescens): > 256 µg/mL
MIC [3]: > 256 µg/mL
MIC (Bacillus subtilis): 0.5 µg/mL (≈ 1.36 µM)
MIC (Staphylococcus aureus [4]): 0.5 µg/mL (≈ 1.36 µM)
MIC (Staphylococcus aureus [5]): 2 µg/mL (≈ 5.44 µM)
MIC (Staphylococcus aureus [6]): 0.5 µg/mL (≈ 1.36 µM)
